In paper PMC3654864 (Journal of medicinal chemistry, 2012):
Where two headings read alike, the source gives them in different places.

Legend:
[1] = system: PC3 prostate cancer cell lines; experiment: MTT cytotoxicity assay in PC3 cells; assay type: cell-based, human
[2] = system: PC3 and LNCaP prostate cancer cell lines; experiment: In-vitro cytotoxicity in PC3 and LNCaP, summary statements for both lines; assay type: cell-based, human
Summary of the method: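 MTT colorimetric assay on human prostate cancer cells (androgen receptor-positive LNCaP, androgen receptor-negative PC3). Cells were exposed to six concentrations of test compound for 7 days, with viable cells read spectrophotometrically on days 3, 5 and 7. IC50 was taken from the day-7 read. Emetine was run in the same assay.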

healthy mice = experiment: In-vivo toxicity study in healthy mice; details: for toxicity on three-week follow-up: after 100 mg/kg iv daily for five days, studied for three weeks; for appearance of mice / percent weight loss relative to control mice: 33 mg/kg; for appearance of mice: 48 hours; for percent weight loss relative to control mice: within 48 hours of daily dosing; for percent weight change within 48 hours versus control group: 100 mg/kg; for signs of toxicity: 100 mg/kg body weight daily for five days
[3] = pH-responsive hydrolysis to emetine in phosphate buffer, quantified by HPLC; assay type: physicochemical; details: for activation to emetine at pH 5.5: pH 5.5, over a 48 h period; for percent emetine released (hydrolysis to emetine) at pH 6.5: phosphate buffer pH 6.5, 37 °C
Summary of the method: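 Pure test compound was incubated at 37 °C in aqueous phosphate buffer at pH 5.5, 6.5 or 7.4 for 24–48 h; stability at pH 7.4 was followed up to 5 days. Samples were analysed by HPLC to quantify released emetine. Percent conversion is the percent emetine in the sample mixture.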

[4] = system: LNCaP prostate cancer cell lines; experiment: MTT cytotoxicity assay in LNCaP cells; assay type: cell-based, human; details: 7 day, relative to compound 13
[5] = PC3, Figures 4a-f, time at which optimum IC50 is reached or pattern

With `CC[C@H]1CN2CCc3cc(OC)c(OC)cc3[C@@H]2C[C@@H]1C[C@@H]1c2cc(OC)c(OC)cc2CCN1C(=S)NCc1ccc(OC)cc1` [Compound 5] the “progress of cytotoxicity (IC50) over day 3, 5 and 7” value (shortened to “progress … over day 3, 5 and 7”) [1, 5] was “an optimum IC50 value was obtained by day 5”.

In the case of `CC[C@H]1CN2CCc3cc(OC)c(OC)cc3[C@@H]2C[C@@H]1C[C@@H]1c2cc(OC)c(OC)cc2CCN1C(=S)NCc1ccc(Cl)cc1` [Compound 6], the “progress … over day 3, 5 and 7” value [1, 5] is reported as “reach an optimum by day 3”.

With `CC[C@H]1CN2CCc3cc(OC)c(OC)cc3[C@@H]2C[C@@H]1C[C@@H]1c2cc(OC)c(OC)cc2CCN1C(=O)NCc1ccccc1` [Compound 7] the “progress … over day 3, 5 and 7” value [1] was “reach an optimum by day 3”.

With `CC[C@H]1CN2CCc3cc(OC)c(OC)cc3[C@@H]2C[C@@H]1C[C@@H]1c2cc(OC)c(OC)cc2CCN1C(=O)NCc1ccc(OC)cc1` [Compound 8] the “progress … over day 3, 5 and 7” value [1] was “progressive decrease in IC50 values”.

In the case of `CC[C@H]1CN2CCc3cc(OC)c(OC)cc3[C@@H]2C[C@@H]1C[C@@H]1c2cc(OC)c(OC)cc2CCN1C(=O)NCc1ccc(Cl)cc1` [Compound 9], the “progress … over day 3, 5 and 7” value [1, 5] is reported as “reach an optimum by day 3”.

For `CC[C@H]1CN2CCc3cc(OC)c(OC)cc3[C@@H]2C[C@@H]1C[C@@H]1c2cc(OC)c(OC)cc2CCN1S(=O)(=O)c1ccc(OC)cc1` [Compound 12], the “progress … over day 3, 5 and 7” value [1] was “an optimum IC50 value was obtained by day 5”.

In the case of `CC[C@H]1CN2CCc3cc(OC)c(OC)cc3[C@@H]2C[C@@H]1C[C@@H]1c2cc(OC)c(OC)cc2CCN1C(=S)[S-].[Na+]` [Compound 13], the “7th day IC50 fold higher than emetine” value ([2]; LNCaP and PC3, 7th day, relative to emetine) is reported as “about 3 fold”, the “toxicity on three-week follow-up” value (healthy mice) is reported as “no noticeable effect of toxicity” and the appearance of mice (healthy mice; iv) is reported as “appeared healthy with no noticeable signs of toxicity”. The “percent weight loss relative to control mice” value (healthy mice; iv) was “no significant difference”, the “percent weight change within 48 hours versus control group” value (healthy mice; iv) was “very similar to that obtained for the control group” and the signs of toxicity (healthy mice; iv) was “no sign of toxicity”. For the same compound, the “activation to emetine at pH 5.5” value [3] was “activated to emetine”, the “percent hydrolysis to emetine at pH 5.5” value ([3]; phosphate buffer pH 5.5, 37 °C, within 48 hours) was “about 94.5%” and the “percent emetine released (hydrolysis to emetine) at pH 6.5” value (from here on “percent emetine released”) ([3]; within 48 hours) was 13.2%. The “progress … over day 3, 5 and 7” value [1, 5] was “an optimum IC50 value was obtained by day 5”.

For `CC[C@H]1CN2CCc3cc(OC)c(OC)cc3[C@@H]2C[C@@H]1C[C@@H]1c2cc(OC)c(OC)cc2CCN1C(=S)SCc1ccccc1` [Compound 14], the “fold increase of IC50 relative to 13” value [4] was “about 24 fold”, the “fold increase of IC50 relative to 13” value ([1]; PC3, 7 day, relative to compound 13) was roughly 18 fold and the “progress … over day 3, 5 and 7” value [1, 5] was “progressive decrease in IC50 values”.

With `CC[C@H]1CN2CCc3cc(OC)c(OC)cc3[C@@H]2C[C@@H]1C[C@@H]1c2cc(OC)c(OC)cc2CCN1C(=O)OCc1ccccc1` [Compound 15] the “progress … over day 3, 5 and 7” value [1, 5] was “progressive decrease in IC50 values”.

For `CC[C@H]1CN2CCc3cc(OC)c(OC)cc3[C@@H]2C[C@@H]1C[C@@H]1c2cc(OC)c(OC)cc2CCN1C(=O)/C=C\C(=O)O` [Compound 21], the “activation to emetine at pH 5.5” value [3] was “activated to emetine” and the “percent emetine released” value ([3]; within 48 hours) was “about 50%”.

For `CC[C@H]1CN2CCc3cc(OC)c(OC)cc3[C@@H]2C[C@@H]1C[C@@H]1c2cc(OC)c(OC)cc2CCN1C(=O)/C=C(/C)C(=O)O` [Compound 22], the “activation to emetine at pH 5.5” value [3] was “activated to emetine” and the “percent emetine released” value ([3]; within 48 hours) was roughly 80%.

With `CC[C@H]1CN2CCc3cc(OC)c(OC)cc3[C@@H]2C[C@@H]1C[C@@H]1c2cc(OC)c(OC)cc2CCN1C(=O)CCC(=O)[O-].[Na+]` [Compound 24] the “progress … over day 3, 5 and 7” value [1] was “an optimum IC50 value was obtained by day 5”.

In the case of `CC[C@H]1CN2CCc3cc(OC)c(OC)cc3[C@@H]2C[C@@H]1C[C@@H]1c2cc(OC)c(OC)cc2CCN1C(=O)/C=C\C(=O)[O-].[Na+]` [Compound 25], the “activation to emetine at pH 5.5” value [3] is reported as “activated to emetine”.

With `CC[C@H]1CN2CCc3cc(OC)c(OC)cc3[C@@H]2C[C@@H]1C[C@@H]1c2cc(OC)c(OC)cc2CCN1C(=O)/C=C(/C)C(=O)[O-].[Na+]` [Compound 26] the “toxicity on three-week follow-up” value (healthy mice) was “no noticeable effect of toxicity”, the “percent weight change within 48 hours versus control group” value (healthy mice; iv) was “very similar to that obtained for the control group” and the signs of toxicity (healthy mice; iv) was “no sign of toxicity”. The “activation to emetine at pH 5.5” value [3] was “activated to emetine”, the “percent emetine released” value ([3]; within 48 hours) was “about 50%” and the “progress … over day 3, 5 and 7” value [1] was “an optimum IC50 value was obtained by day 5”.

For `CC[C@H]1CN2CCc3cc(OC)c(OC)cc3[C@@H]2C[C@@H]1C[C@@H]1c2cc(OC)c(OC)cc2CCN1C(=O)/C=C(/CC(=O)[O-])C(=O)[O-].[Na+].[Na+]` [Compound 27], the “activation to emetine at pH 5.5” value [3] was “activated to emetine”.

For `CC[C@H]1CN2CCc3cc(OC)c(OC)cc3[C@@H]2C[C@@H]1C[C@H]1NCCc2cc(OC)c(OC)cc21.Cl.Cl` [emetine, Emetine, reference compound], the IC50 ([2]; Homo sapiens, LNCaP, read-out: IC50 range of emetine) was 0.0237 to 0.0329 µM, the lethality (healthy mice; iv, 33 mg/kg body weight, within the period of study) was “did not kill the mice” and the “average weight loss over a 48 hour period” value (healthy mice; iv, 33 mg/kg daily dosing) was “about 3.6%”. The appearance of mice (healthy mice; iv) was “appeared lethargic”, the “percent weight loss relative to control mice” value (healthy mice; iv) was “about 4” and the lethality (healthy mice; iv, single dose 100 mg/kg body weight, within 48 hours) was “killed all three mice”.
